# Measurements taken from ChEMBL document CHEMBL1131605, “Synthesis and pharmacological activity of triazolo[1,5-a]triazine derivatives inhibiting eosinophilia” (1998).
# Test system: Rattus norvegicus
# Experiment: Percent inhibition value on the Sephadex-induced lung eosinophilia model at an intraperitoneal (ip) dose of 3 mg/kg
# Format: functional
# How it was run: (§1)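 Male Wistar rats, five per group; Sephadex G-200 (0.5 mg/mL in sterile saline, swollen by boiling 5 h), 1 mL injected via tail vein on days 0, 3 and 5; drug or vehicle given ip 10 min before each Sephadex injection. Day 7: lavage with heparinized PBS (37 °C), repeated, pooled; cells counted microscopically. Inhibition (%) from group-mean eosinophil/total-cell ratio versus vehicle.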
row,Compound,inhibition in vivo at 3 mg/kg
1,C/N=C(\S)n1nc(-c2ccco2)nc1N,18%
2,Cn1cnc2nc(-c3ccc(Cl)cc3Cl)nn2c1=S,90%
3,C/N=C(\S)n1nc(/C=C/c2ccc(Cl)cc2)nc1N,25%
4,C/N=C(\S)n1nc(-c2ccc(-c3ccccc3)cc2)nc1N,58%
5,C/N=C(\S)n1nc(-c2ccc(Cl)c3ccccc23)nc1N,14%
6,Cn1cnc2nc(-c3ccc(F)cc3)nn2c1=S,38%
7,Cn1cnc2nc(-c3ccc(Br)cc3)nn2c1=S,84%
8,Cc1nc2nc(-c3ccc(Cl)cc3)nn2c(=S)n1C,60%
9,C/N=C(\S)n1nc(-c2ccc(Cl)cn2)nc1N,-2%
10,C/N=C(\S)n1nc(-c2cccs2)nc1N,-7%
11,C/N=C(\S)n1nc(-c2ccc(Cl)cc2)nc1N,88%
12,C/N=C(\S)n1nc(Oc2ccccc2)nc1N,-5%
13,Cn1cnc2nc(-c3ccc(Cl)c(Cl)c3)nn2c1=S,89%
14,C/N=C(\S)n1nc(C#Cc2ccccc2)nc1N,0%
15,C/N=C(\S)n1nc(Cc2ccccc2)nc1N,-24%
16,Cn1c(-c2ccccc2)nc2nc(-c3ccc(Cl)cc3)nn2c1=S,5%
17,Cn1cnc2nc(-c3ccc(Cl)cc3)nn2c1=S,90%
18,C/N=C(\S)n1nc(-c2ccc(Cl)nc2)nc1N,-9%
19,CNC(=S)n1nc(/N=C/c2ccccc2)nc1N,37%
20,Cn1cnc2nc(-c3ccc(C(F)(F)F)cc3)nn2c1=S,87%

# Test system: Rattus norvegicus
# Experiment: Percent inhibition value on the Sephadex-induced lung eosinophilia model at an intraperitoneal (ip) dose of 0.1 mg/kg
# Format: functional
# How it was run: as §1
row,Compound,inhibition in vivo at 0.1 mg/kg
1,C[C@@H]1C[C@H]2[C@@H]3CCC4=CC(=O)C=C[C@]4(C)[C@@]3(F)[C@@H](O)C[C@]2(C)[C@@]1(O)C(=O)CO [DEXAMETHASONE],95%

# Test system: Rattus norvegicus
# Experiment: Percent inhibition value on the Sephadex-induced lung eosinophilia model at an intraperitoneal (ip) dose of 30 mg/kg
# Format: functional
# How it was run: as §1
row,Compound,inhibition in vivo at 30 mg/kg
1,Cn1cnc2ccccc2c1=S,22%
2,CCCCn1cnc2ncnn2c1=S,23%
3,Cn1c(-c2ccccc2)nc2ncnn2c1=S,29%
4,CCOc1ncnc2ncnn12,6%
5,Cn1cnc2ncnc-2c1S,9%
6,CCCn1cnc2ncnn2c1=S,49%
7,CSc1nc(N)nc2ncnn12,-29%
8,CCOC(=O)C(=O)Nc1nc2ncn(C)c(=S)n2n1,-2%
9,Cn1cnc2nc(-c3ccc(C#N)cc3)nn2c1=S,79%
10,Cn1cnc2ncnn2c1=S,69%
11,CNC(=S)n1nc(SC)nc1N,54%
12,Cn1cnc2ncnn2c1=O,17%
13,Cc1nc2ncnn2c(=S)n1C,18%
14,CSc1nc(N)n2ncnc2n1,-7%
15,c1nc2nc(NC3CCCCC3)nc(NC3CCCCC3)n2n1,1%
16,CNc1nc(NC)n2ncnc2n1,38%
17,Cn1cnc2nc(-c3ccc(Cl)cc3)nn2c1=S,92%
18,Cn1cnc2nc(-c3ccccc3)nn2c1=S,-1%
19,Cn1cnc2nncc-2c1S,-13%
